The results in this text go back to ChEMBL document CHEMBL1909601, “Synthesis and structure-activity relationship studies of dihydronaphthyridinediones as a novel structural class of potent and selective PDE7 inhibitors” (Bioorg Med Chem Lett, 2011).

In experiment [1] the target is 3',5'-cyclic-AMP phosphodiesterase 4A (Homo sapiens, UniProt P27815). In words: Inhibition of human recombinant PDE4A4 expressed in baculovirus infected insect Sf21 cells after 30 mins by scintillation proximity assay. The gist of the method: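 Full-length human recombinant enzyme expressed in baculovirus-infected Sf21 cells. Scintillation proximity assay with 500 nM [3H]-cAMP substrate in 80 mM Tris/10 mM MgSO4, pH 7.4. Incubated 30 min at 37 °C, then SPA beads added and plates counted. Background taken in presence of 10 µM rolipram. IC50 reported.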
(SPA uses beads or plates that emit light when radiolabelled molecules are held near them.)

The target of experiment [2] is High affinity 3',5'-cyclic-AMP phosphodiesterase 7A (Homo sapiens, UniProt Q13946). In words: Inhibition of human recombinant PDE7A1 expressed in baculovirus infected insect Sf21 cells after 30 mins by scintillation proximity assay. In outline:
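Full-length human recombinant PDE7A1 produced in baculovirus-infected Sf21 cells. SPA read-out with [3H]-cAMP at 20 nM in 80 mM Tris/10 mM MgSO4, pH 7.4. Reaction run 30 min at 37 °C before bead addition and scintillation counting. Background measured without enzyme. IC50 derived.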

A further experiment is filed under the species Homo sapiens. In words: Selectivity ratio of IC50 for human recombinant PDE4A4 to IC50 for human recombinant PDE7A1. The gist of the method: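 Ratio of IC50 values for the two enzymes. PDE4A4 run at 500 nM [3H]-cAMP with a 10 µM rolipram background; PDE7A1 run at 20 nM [3H]-cAMP with a no-enzyme background. Both used full-length human enzymes from Sf21 cells, 30 min at 37 °C, pH 7.4 Tris/MgSO4, SPA read-out.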

Sequence of High affinity 3',5'-cyclic-AMP phosphodiesterase 7A (Q13946 whole entry): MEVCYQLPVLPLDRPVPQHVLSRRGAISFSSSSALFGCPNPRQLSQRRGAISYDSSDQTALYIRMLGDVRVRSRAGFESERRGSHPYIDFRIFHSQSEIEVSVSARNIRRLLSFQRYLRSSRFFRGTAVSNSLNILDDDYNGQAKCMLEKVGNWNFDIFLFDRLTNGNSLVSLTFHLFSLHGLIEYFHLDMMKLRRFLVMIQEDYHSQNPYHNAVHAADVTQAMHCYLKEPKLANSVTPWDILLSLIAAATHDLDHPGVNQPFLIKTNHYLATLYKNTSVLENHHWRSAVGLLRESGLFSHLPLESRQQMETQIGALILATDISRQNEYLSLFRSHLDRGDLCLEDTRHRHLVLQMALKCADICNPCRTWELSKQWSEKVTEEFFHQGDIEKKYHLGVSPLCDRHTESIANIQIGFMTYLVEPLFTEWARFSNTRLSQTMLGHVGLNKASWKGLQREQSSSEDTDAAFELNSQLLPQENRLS
Sequence of 3',5'-cyclic-AMP phosphodiesterase 4A (P27815 whole entry): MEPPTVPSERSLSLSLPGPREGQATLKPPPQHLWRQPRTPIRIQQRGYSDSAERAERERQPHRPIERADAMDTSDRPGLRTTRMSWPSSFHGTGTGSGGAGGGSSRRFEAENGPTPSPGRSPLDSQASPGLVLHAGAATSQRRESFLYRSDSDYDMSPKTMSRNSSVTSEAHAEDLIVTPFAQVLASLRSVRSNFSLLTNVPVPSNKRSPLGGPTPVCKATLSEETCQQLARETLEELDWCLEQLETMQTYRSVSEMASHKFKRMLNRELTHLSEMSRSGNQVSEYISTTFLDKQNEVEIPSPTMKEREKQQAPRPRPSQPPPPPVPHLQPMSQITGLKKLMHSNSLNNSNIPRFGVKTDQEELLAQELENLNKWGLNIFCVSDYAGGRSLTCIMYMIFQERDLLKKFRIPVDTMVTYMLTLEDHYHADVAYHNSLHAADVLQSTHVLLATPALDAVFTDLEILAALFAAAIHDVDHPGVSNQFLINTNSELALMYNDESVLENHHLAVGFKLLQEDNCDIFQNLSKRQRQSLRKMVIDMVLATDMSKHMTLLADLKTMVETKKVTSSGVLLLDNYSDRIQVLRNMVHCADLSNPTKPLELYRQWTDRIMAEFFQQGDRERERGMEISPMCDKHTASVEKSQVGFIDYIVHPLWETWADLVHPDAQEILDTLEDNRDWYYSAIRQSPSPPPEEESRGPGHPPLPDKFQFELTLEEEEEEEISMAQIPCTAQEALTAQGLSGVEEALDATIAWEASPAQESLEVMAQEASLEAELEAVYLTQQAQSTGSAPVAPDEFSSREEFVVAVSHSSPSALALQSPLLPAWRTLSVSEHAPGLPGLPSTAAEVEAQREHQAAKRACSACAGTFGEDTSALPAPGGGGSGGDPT

On to `COc1cc(NC(=O)c2cn(Cc3ccccc3Cl)c3ccc(=O)[nH]c3c2=O)cc(OC)c1OC`, for which the IC50 (as a rule, the concentration needed to halve the response being measured) in experiment [1] was more than 1000 nM; in experiment [2] it was 178 nM.
In the case of `O=C(Nc1ccc(N2CCOCC2)cc1)c1cn(Cc2ccc(OC(F)(F)F)cc2)c2ccc(=O)[nH]c2c1=O`, the IC50 in experiment [1] and in experiment [2] was more than 1000 nM in each case.
Consider `NC(=O)c1ccc(NC(=O)c2cn(Cc3c(F)cccc3Cl)c3ccc(=O)[nH]c3c2=O)cc1`, for which the IC50 is 90 nM in experiment [1] and 10 nM in experiment [2]. In addition, the Ratio IC50 in the experiment filed under Homo sapiens came to 6.
For `N#Cc1cccc(NC(=O)c2cn(Cc3c(F)cccc3F)c3ccc(=O)[nH]c3c2=O)c1`, the IC50 in experiment [1] was more than 1000 nM; in experiment [2], 1070 nM.
As for `NC(=O)c1ccc(NC(=O)c2cn(Cc3c(F)cccc3F)c3ccc(=O)[nH]c3c2=O)cc1`, the IC50 in experiment [1] is 201 nM; in experiment [2], 49 nM.
The like results for `O=C(Nc1ccc(S(=O)(=O)Nc2nccs2)cc1)c1cn(Cc2c(F)cccc2F)c2ccc(=O)[nH]c2c1=O` were, in that order, 481 nM and 25 nM.
Taken in the same sequence, the figures for `COc1cc(NC(=O)c2cn(Cc3ccccc3)c3ccc(=O)[nH]c3c2=O)cc(OC)c1OC` were more than 1000 nM and 686 nM.
As to `Nc1ccc(NC(=O)c2cn(Cc3c(F)cccc3F)c3ccc(=O)[nH]c3c2=O)cc1`, the IC50 in experiment [1] was determined as 477 nM; in experiment [2], 104 nM.
Taken in the same sequence, the figures for `CN(C)c1ccc(NC(=O)c2cn(Cc3c(F)cccc3F)c3ccc(=O)[nH]c3c2=O)cc1` were 471 nM and 66 nM.
In the case of `O=C(Nc1c(F)cccc1F)c1cn(Cc2c(F)cccc2F)c2ccc(=O)[nH]c2c1=O`, the IC50 was 219 nM in experiment [1] and more than 1000 nM in experiment [2].
Consider `O=C(Nc1ccc(N2CCOCC2)cc1)c1cn(Cc2c(F)cccc2F)c2cccnc2c1=O`, for which the values for the IC50 in experiment [1] and in experiment [2] were 379 nM and 823 nM, respectively.
Take `CS(=O)(=O)c1cccc(NC(=O)c2cn(Cc3c(F)cccc3Cl)c3ccc(=O)[nH]c3c2=O)c1`: the IC50 in experiment [1] was determined as 1420 nM; in experiment [2], 59 nM. Besides, the Ratio IC50 in the experiment listed under Homo sapiens was 24.
As for `O=C(Nc1ccc(C(F)(F)F)cc1)c1cn(Cc2c(F)cccc2F)c2ccc(=O)[nH]c2c1=O`, the IC50 in experiment [1] was more than 1000 nM; in experiment [2], 300 nM.
The like results for `O=C(NCc1ccncc1)c1ccc(NC(=O)c2cn(Cc3c(F)cccc3F)c3ccc(=O)[nH]c3c2=O)cc1` were, in that order, 430 nM and 20 nM.
Regarding `O=C(Nc1ccc(C(=O)N2CCOCC2)cc1)c1cn(Cc2c(F)cccc2F)c2ccc(=O)[nH]c2c1=O`, the half-inhibitory concentration (IC50) is 1060 nM in experiment [1] and 188 nM in experiment [2].
Taken in the same sequence, the figures for `COc1cc(NC(=O)c2cn(Cc3c(F)cccc3F)c3ccc(=O)[nH]c3c2=O)cc(OC)c1OC` were 516 nM and 18 nM.
Taken in the same sequence, the figures for `COc1cc(NC(=O)c2cn(Cc3ccc(F)cc3Cl)c3ccc(=O)[nH]c3c2=O)cc(OC)c1OC` were more than 1000 nM and 192 nM.
For `COc1cc(NC(=O)c2cn(Cc3c(F)cccc3Cl)c3ccc(=O)[nH]c3c2=O)cc(OC)c1OC`, the IC50 in experiment [1] was more than 1000 nM; in experiment [2], 33 nM.
Take `CS(=O)(=O)c1ccc(NC(=O)c2cn(Cc3c(F)cccc3F)c3ccc(=O)[nH]c3c2=O)cc1`: the IC50 in experiment [1] is more than 1000 nM; in experiment [2], 27 nM.
`N#Cc1ccc(NC(=O)c2cn(Cc3c(F)cccc3F)c3ccc(=O)[nH]c3c2=O)cc1`: the IC50 is more than 1000 nM in experiment [1] and 96 nM in experiment [2].
Taken in the same sequence, the figures for `O=C(Nc1ccc(N2CCOCC2)cc1)c1cn(Cc2c(Cl)cccc2Cl)c2ccc(=O)[nH]c2c1=O` were more than 1000 nM and 165 nM.
The like results for `CCN(CC)c1ccc(NC(=O)c2cn(Cc3c(F)cccc3F)c3ccc(=O)[nH]c3c2=O)cc1` were, in that order, 442 nM and 46 nM.
The like results for `O=C(Nc1ccccc1)c1cn(Cc2c(F)cccc2F)c2ccc(=O)[nH]c2c1=O` were, in that order, 1330 nM and 94 nM.
On to `O=C(Nc1ccc(OC(F)(F)F)cc1)c1cn(Cc2c(F)cccc2F)c2ccc(=O)[nH]c2c1=O`, for which the results for the half-inhibitory concentration (IC50) in experiment [1] and in experiment [2] were more than 1000 nM and 90 nM, respectively.
`COc1ccc2c(n1)c(=O)c(C(=O)Nc1ccc(N3CCOCC3)cc1)cn2Cc1c(F)cccc1F`: the IC50 in experiment [1] and in experiment [2] was more than 5000 nM in each case.
In the case of `O=C(Nc1ccc(N2CCOCC2)cc1)c1cn(Cc2ccccc2C(F)(F)F)c2ccc(=O)[nH]c2c1=O`, the IC50 in experiment [1] and in experiment [2] was more than 1000 nM throughout.
For `O=C(Nc1ccc(N2CCOCC2)cc1)c1cn(Cc2ccc(F)cc2F)c2ccc(=O)[nH]c2c1=O`, the IC50 in experiment [1] and in experiment [2] was more than 1000 nM in each case.
On to `O=C(Nc1ccc(N2CCOCC2)cc1)c1cn(Cc2c(F)cccc2F)c2ccc(=O)[nH]c2c1=O`, for which the IC50 in experiment [1] turned out to be 506 nM; in experiment [2], 22 nM.
Consider `COc1cc(NC(=O)c2cn(Cc3c(Cl)cccc3Cl)c3ccc(=O)[nH]c3c2=O)cc(OC)c1OC`, for which the results for the IC50 in experiment [1] and in experiment [2] were 979 nM and 88 nM, respectively.
Taken in the same sequence, the figures for `CSc1ccc(NC(=O)c2cn(Cc3c(F)cccc3F)c3ccc(=O)[nH]c3c2=O)cc1` were more than 1000 nM and 86 nM.
Take `O=C(Nc1ccc(OC(F)F)cc1)c1cn(Cc2c(F)cccc2F)c2ccc(=O)[nH]c2c1=O`: the IC50 amounted to 568 nM in experiment [1] and 71 nM in experiment [2].
Taken in the same sequence, the figures for `O=C(Nc1ccc(N2CCOCC2)cc1)c1cn(Cc2ccccc2)c2ccc(=O)[nH]c2c1=O` were more than 1000 nM and 712 nM.
The like results for `COc1cc(NC(=O)c2cn(Cc3c(F)cccc3F)c3ccc(=O)[nH]c3c2=O)cc(OC)c1` were, in that order, more than 1000 nM and 212 nM.
For `O=C(Nc1ccc(N2CCOCC2)cc1)c1cn(Cc2ccccc2Cl)c2ccc(=O)[nH]c2c1=O`, the results for the IC50 in experiment [1] and in experiment [2] were more than 1000 nM and 767 nM, respectively.
The like results for `O=C(Nc1ccc(O)cc1)c1cn(Cc2c(F)cccc2F)c2ccc(=O)[nH]c2c1=O` were, in that order, more than 1000 nM and 105 nM.
Taken in the same sequence, the figures for `O=C(Nc1ccc(N2CCOCC2)cc1)c1cn(Cc2c(F)c(F)cc(F)c2F)c2ccc(=O)[nH]c2c1=O` were 3560 nM and 317 nM.
Taken in the same sequence, the figures for `Cc1ccccc1Cn1cc(C(=O)Nc2ccc(N3CCOCC3)cc2)c(=O)c2[nH]c(=O)ccc21` were more than 1000 nM and 266 nM.
As for `CNC(=O)c1ccc(NC(=O)c2cn(Cc3c(F)cccc3F)c3ccc(=O)[nH]c3c2=O)cc1`, the half-maximal inhibitory concentration (IC50) in experiment [1] came out at 560 nM; in experiment [2], 29 nM.
Regarding `O=C(O)Cc1ccc(NC(=O)c2cn(Cc3c(F)cccc3F)c3ccc(=O)[nH]c3c2=O)cc1`, the IC50 in experiment [1] is more than 1000 nM; in experiment [2] it was 176 nM.
Turning to `O=C(O)c1ccc(NC(=O)c2cn(Cc3c(F)cccc3F)c3ccc(=O)[nH]c3c2=O)cc1`, the IC50 in experiment [1] is 1520 nM; in experiment [2], 200 nM.
Take `COc1ccc(NC(=O)c2cn(Cc3c(F)cccc3F)c3ccc(=O)[nH]c3c2=O)cc1`: the values for the IC50 in experiment [1] and in experiment [2] were more than 1000 nM and 151 nM, respectively.
Taken in the same sequence, the figures for `COc1cc(NC(=O)c2cn(Cc3ccc(F)cc3)c3ccc(=O)[nH]c3c2=O)cc(OC)c1OC` were more than 1000 nM and 868 nM.
Take `O=C(Nc1ccc(F)cc1)c1cn(Cc2c(F)cccc2F)c2ccc(=O)[nH]c2c1=O`: the IC50 in experiment [1] is more than 1000 nM; in experiment [2], 179 nM.
Consider `CNc1ccc(NC(=O)c2cn(Cc3c(F)cccc3F)c3ccc(=O)[nH]c3c2=O)cc1`, for which the IC50 in experiment [1] came out at 994 nM; in experiment [2], 82 nM.
For `O=C(Nc1ccc(N2CCOCC2)cc1)c1cn(Cc2ccc(F)cc2)c2ccc(=O)[nH]c2c1=O`, the IC50 in experiment [1] is more than 5000 nM; in experiment [2], 2380 nM.
The like results for `COc1cc(NC(=O)c2cn(Cc3ccccc3Br)c3ccc(=O)[nH]c3c2=O)cc(OC)c1OC` were, in that order, more than 1000 nM and more than 1000 nM.
Regarding `O=C(Nc1ccc(N2CCCCC2)cc1)c1cn(Cc2c(F)cccc2F)c2ccc(=O)[nH]c2c1=O`, the IC50 was more than 1000 nM in experiment [1] and 124 nM in experiment [2].
Consider `CC(=O)Nc1ccc(NC(=O)c2cn(Cc3c(F)cccc3F)c3ccc(=O)[nH]c3c2=O)cc1`, for which the IC50 in experiment [1] was determined as 362 nM; in experiment [2] it was 24 nM.
The like results for `NS(=O)(=O)c1ccc(NC(=O)c2cn(Cc3c(F)cccc3F)c3ccc(=O)[nH]c3c2=O)cc1` were, in that order, 458 nM and 34 nM.
Turning to `O=C(Nc1ccc(S(=O)(=O)Nc2nccs2)cc1)c1cn(Cc2c(F)cccc2Cl)c2ccc(=O)[nH]c2c1=O`, the IC50 in experiment [1] worked out at 274 nM; in experiment [2], 32 nM.
Taken in the same sequence, the figures for `CC(=O)c1ccc(NC(=O)c2cn(Cc3c(F)cccc3F)c3ccc(=O)[nH]c3c2=O)cc1` were more than 1000 nM and 29 nM.
With `COc1cc(NC(=O)c2cn(Cc3ccccc3F)c3ccc(=O)[nH]c3c2=O)cc(OC)c1OC`, the IC50 was more than 1000 nM in experiment [1] and 206 nM in experiment [2].
Taken in the same sequence, the figures for `O=C(Nc1ccc(N2CCOCC2)cc1)c1cn(Cc2cc(F)cc(F)c2)c2ccc(=O)[nH]c2c1=O` were more than 1000 nM and more than 1000 nM.
Taken in the same sequence, the figures for `COc1ccc(NC(=O)c2cn(Cc3c(F)cccc3Cl)c3ccc(=O)[nH]c3c2=O)cc1Cl` were more than 1000 nM and 34 nM.
With `CNC(=O)c1ccc(NC(=O)c2cn(Cc3c(F)cccc3Cl)c3ccc(=O)[nH]c3c2=O)cc1`, the values for the IC50 in experiment [1] and in experiment [2] were 156 nM and 18 nM, respectively.
